How the values were obtained:
[1] = melting temperature; fluorescence melt of hairpins on a sequencing array, two-state fit, raised by 9.35 °C to match UV melts; conditions: sodium 0.088 M
Method in brief: (§1)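 To match UV melts, fitted temperatures were raised by 9.35 °C. These fits were bootstrapped two-state models that gave melting temperature and folding enthalpy, combined by inverse variance over four replicates. The input was normalised Cy3 fluorescence of library hairpins with annealed Cy3 and quencher oligos on a sequenced MiSeq flow cell, imaged in 50 mM Na-HEPES pH 8.0, 25 mM NaCl in 2.5 °C steps up to 60 °C.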

[2] = folding enthalpy; higher = less favourable; fluorescence melt of hairpins on a sequencing array, two-state fit; conditions: sodium 0.088 M
Method in brief: as §1

Row | Sequence | Tm [1] [°C] | folding enthalpy [2] [kcal/mol]
1 | GCTGAGGGAAACCTTGGC ((..(((....)))..)) | 38.1 | -26.6
2 | GCTGAGGGAAACTTCAGC (((((.(....).))))) | 48.6 | -32.5
3 | GCTGAGTCGAAAGACAGC (((..(((....)))))) | 44.5 | -20.8
4 | GCTGATGGAAACATCGGC ((.((((....)))).)) | 54.1 | -43
5 | GCTGATGGAAACATTAGC (((.(((....))).))) | 46.5 | -37.4
6 | GCTGCAACGAAAGTTAGC (((..(((....)))))) | 39.8 | -17.2
7 | GCTGCACGAAAGTGAGC (((.(((....)))))) | 51.3 | -18.8
8 | GCTGCACGAAAGTGGAGC (((.(((....))).))) | 65.6 | -34.2
9 | GCTGCACGAAAGTGTAGC (((.(((....))).))) | 65 | -43.9
10 | GCTGCAGGAAACTGTAGC (((.(((....))).))) | 52 | -34.3
11 | GCTGCCGAAAGGCGCAGC ((((((....)))..))) | 51.3 | -13.6
12 | GCTGCCGCGAAAGCGAGC (((..(((....)))))) | 57.6 | -9.35
13 | GCTGCCGGAAACGGCAAC (.(((((....))))).) | 47.4 | -10.9
14 | GCTGCCGGAAACGGTAGC (((.(((....))).))) | 64 | -39.9
15 | GCTGCGCGAAAGCATAGC (((..((....))..))) | 46.5 | -18.2
16 | GCTGCGCGAAAGCCAAGC (((..((....))..))) | 48.9 | -18.9
17 | GCTGCGCGAAAGCCCAGC ((((.((....)).)))) | 63.5 | -31.1
18 | GCTGCGCGAAAGCGACGC ((..(((....)))..)) | 56 | -19.4
19 | GCTGCGCGAAAGCGAGGC ((..(((....)))..)) | 60.6 | -20.3
20 | GCTGCGCGAAAGCGCCGC ((.((((....)))).)) | 63.1 | -15.3
21 | GCTGCGCGAAAGCGGTGC ((..(((....)))..)) | 55.1 | -19.6
22 | GCTGCGCGAAAGCGTTGC ((..(((....)))..)) | 56.7 | -18.9
23 | GCTGCGGGAAACTGCAGC (((((.(....).))))) | 64.5 | -40.6

Row | Sequence | Tm [1] [°C] | folding enthalpy [2] [kcal/mol]
24 | GCTGCTACGAAAGTAAGC (((..(((....)))))) | 41.5 | -17.1
25 | GCTGCTGGAAACGGCAGC (((((.(....).))))) | 63.1 | -44.6
26 | GCTGCTTCGAAAGAAAGC (((..(((....)))))) | 39.6 | -18
27 | GCTGGAGCGAAAGCTAGC (((..(((....)))))) | 49.9 | -16.6
28 | GCTGGCGAAAGCCAAAGC ((((((....)))..))) | 53.5 | -18.2
29 | GCTGGCGAAAGCCATAGC ((((((....)))..))) | 52.3 | -16.2
30 | GCTGGCGAAAGCCCAAGC ((((((....)))..))) | 50 | -15.3
31 | GCTGGCGAAAGCCCAGC ((((((....))).))) | 65.7 | -23.1
32 | GCTGGCGAAAGCCGAAGC ((((((....)))..))) | 50.8 | -16.5
33 | GCTGGCGAAAGCCGAGC ((((((....))).))) | 65.3 | -23.5
34 | GCTGGCGAAAGCCGTAGC ((((((....)))..))) | 58.9 | -13.9
35 | GCTGGCGAAAGCCTGAGC ((((((....)))..))) | 50.2 | -14.8
36 | GCTGGCGCGAAAGCGAGC (((..(((....)))))) | 55.6 | -9.37
37 | GCTGGCGGAAACGCTAGC (((.(((....))).))) | 59.1 | -40.5
38 | GCTGGGCGAAAGCCAGGC ((..(((....)))..)) | 59.6 | -17.7
39 | GCTGGGCGAAAGCCGCGC ((..(((....)))..)) | 61.4 | -15.3
40 | GCTGGGCGAAAGCTCCGC ((.(.((....)).).)) | 41.8 | -20.4
41 | GCTGGGCGAAAGCTCGGC ((.(.((....)).).)) | 60.3 | -32.5
42 | GCTGGGCGAAAGCTTAGC (((..((....))..))) | 50.5 | -23
43 | GCTGGGGCGAAAGCCAGC (((..(((....)))))) | 55.3 | -16.8
44 | GCTGGGGGAAACTCCAGC (((((.(....).))))) | 58 | -37.6
45 | GCTGGGTCGAAAGACAGC (((..(((....)))))) | 46 | -19.9
46 | GCTGGTCCGAAAGGAAGC (((..(((....)))))) | 34.9 | -13.2
